Measured values from ChEMBL document CHEMBL4190388, “Discovery and Optimization of Indolyl-Containing 4-Hydroxy-2-Pyridone Type II DNA Topoisomerase Inhibitors Active against Multidrug Resistant Gram-negative Bacteria” (J Med Chem, 2018).
Values after ≈ are worked out from the molar mass of the structure shown.

Columns and labels:
Escherichia coli [1] = assay: Antibacterial activity against fluoroquinolone resistant Escherichia coli SKM18 by CLSI M100-S17 protocol based method; type: functional
Escherichia coli [2] = assay: Antibacterial activity against wild type Escherichia coli ATCC 25922 by CLSI M100-S17 protocol based method; type: functional
Escherichia coli [3] = assay: Antibacterial activity against quinolone resistance Escherichia coli isolate ELZ4251 harboring gyrA/parC mutant by CLSI M100-S17 protocol based method; type: functional
Acinetobacter baumannii [4] = assay: Antibacterial activity against wild type Acinetobacter baumannii ATCC BAA-747 by CLSI M100-S17 protocol based method; type: functional
Acinetobacter baumannii [5] = assay: Antibacterial activity against fluoroquinolone resistant Acinetobacter baumannii isolate MMX2240 by CLSI M100-S17 protocol based method; type: functional
Klebsiella pneumoniae = assay: Antibacterial activity against wild type Klebsiella pneumoniae ATCC 35657 by CLSI M100-S17 protocol based method; type: functional
Escherichia coli [6] = assay: Antibacterial activity against wild type Escherichia coli ATCC 25922 in presence of HSA by CLSI M100-S17 protocol based method; type: functional
Escherichia coli [7] = assay: Selectivity ratio of MIC for wild type Escherichia coli ATCC 25922 in presence of HSA to MIC for wild type Escherichia coli ATCC 25922; type: functional
Mus musculus [8] = assay: Terminal half life in CD1 mouse plasma at 10 mg/kg, iv by LC-MS/MS analysis; type: ADME, organism-based; conditions: in vivo
Mus musculus [9] = assay: AUC (0 to 24 hrs) in CD1 mouse plasma at 10 mg/kg, iv by LC-MS/MS analysis; type: ADME, organism-based; design: time < 24 hr, dose 10 mg/kg, route intravenous; conditions: in vivo
Procedure, shortened: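 CD-1 mice given a single 10 mg/kg iv dose (n = 3), in either 10% DMSO plus 1% Tween 80 in pH 8.0 phosphate buffer or 20% (2-hydroxypropyl)-β-cyclodextrin in pH 4.0 citrate buffer; plasma exposure measured.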

Mus musculus [10] = assay: Volume of distribution at steady state in CD1 mouse plasma at 10 mg/kg, iv by LC-MS/MS analysis; type: ADME, organism-based; conditions: in vivo
[11] = Oral bioavailability in CD1 mouse plasma by LC-MS/MS analysis; type: ADME, organism-based
[12] = Fraction unbound in mouse plasma at 1 uM by equilibrium dialysis method; type: ADME, cell-free
Escherichia coli [13] = assay: Antibacterial activity against quinolone resistant Escherichia coli by broth microdilution method; type: functional; conditions: Escherichia coli; for MIC: read-out: MIC
Procedure, shortened: (§1)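 MICs were determined by CLSI broth methods, except that organisms were grown in brain–heart–infusion medium. The panel comprised wild-type and resistant E. coli and A. baumannii strains, including 12 strains whose details are given by reference.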

Escherichia coli [14] = assay: Antibacterial activity against wild type Escherichia coli by broth microdilution method; type: functional; procedure, shortened: as §1
Escherichia coli [15] = assay: Antibacterial activity against beta-lactam resistant Escherichia coli by broth microdilution method; type: functional; conditions: Escherichia coli; for MIC: read-out: MIC; procedure, shortened: as §1
Escherichia coli [16] = assay: Antibacterial activity against aminoglycoside resistant Escherichia coli by broth microdilution method; type: functional; conditions: Escherichia coli; for MIC: read-out: MIC; procedure, shortened: as §1
Escherichia coli [17] = assay: Antibacterial activity against multidrug resistant Escherichia coli by broth microdilution method; type: functional; conditions: Escherichia coli; for MIC: read-out: MIC; procedure, shortened: as §1
Acinetobacter baumannii [18] = assay: Antibacterial activity against wild type Acinetobacter baumannii by broth microdilution method; type: functional; procedure, shortened: as §1
Acinetobacter baumannii [19] = assay: Antibacterial activity against aminoglycoside resistant Acinetobacter baumannii by broth microdilution method; type: functional; conditions: Acinetobacter baumannii; procedure, shortened: as §1
Acinetobacter baumannii [20] = assay: Antibacterial activity against quinolone resistant Acinetobacter baumannii by broth microdilution method; type: functional; conditions: Acinetobacter baumannii; procedure, shortened: as §1
Acinetobacter baumannii [21] = assay: Antibacterial activity against beta-lactam resistant Acinetobacter baumannii by broth microdilution method; type: functional; conditions: Acinetobacter baumannii; procedure, shortened: as §1
Acinetobacter baumannii [22] = assay: Antibacterial activity against carbapenem resistant Acinetobacter baumannii by broth microdilution method; type: functional; conditions: Acinetobacter baumannii; procedure, shortened: as §1
Acinetobacter baumannii [23] = assay: Antibacterial activity against multidrug resistant Acinetobacter baumannii by broth microdilution method; type: functional; conditions: Acinetobacter baumannii; procedure, shortened: as §1
Escherichia coli [24] = assay: Antibacterial activity against Escherichia coli infected in cyclophosphamide treated neutropenic CD1 mouse septicemia model assessed as mouse survival at 20 mg/kg, iv dosed at 1 hr post infection followed by redosing at 5 hrs post infection measured at 96 hrs post infection relative to control; type: functional
Procedure, shortened: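 Female CD-1 mice were made neutropenic with cyclophosphamide ip, 150 mg/kg on day −4 and 100 mg/kg on day −1. […] Compound was given iv in 3% DMSO/saline at 1 and 5 h postinfection, n = 6 per group. Percent survival was scored at 96 h postinfection.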

| Compound | MIC (Escherichia coli [1]) [µg/mL] | MIC (Escherichia coli [2]) [µg/mL] | MIC (Escherichia coli [3]) [µg/mL] | MIC (Acinetobacter baumannii [4]) [µg/mL] | MIC (Acinetobacter baumannii [5]) [µg/mL] | MIC (Klebsiella pneumoniae) [µg/mL] | MIC (Escherichia coli [6]) [µg/mL] | Ratio (Escherichia coli [7]) | beta t1/2 (Mus musculus [8]) [h] | AUC (Mus musculus [9]) [ng·h/mL] | Vdss (Mus musculus [10]) [L/kg] | bioavailability [11] [%] | Fu [12] | MIC50 (Escherichia coli [13]) [µg/mL] | MIC90 (Escherichia coli [13]) [µg/mL] | MIC (Escherichia coli [13]) [µg/mL] | MIC50 (Escherichia coli [14]) [µg/mL] | MIC90 (Escherichia coli [14]) [µg/mL] | MIC50 (Escherichia coli [15]) [µg/mL] | MIC90 (Escherichia coli [15]) [µg/mL] | also measured |
| --- | --- | --- | --- | --- | --- | --- | --- | --- | --- | --- | --- | --- | --- | --- | --- | --- | --- | --- | --- | --- | --- |
| CN(C)Cc1cc2cc3c(cc2n1C)CCCc1c-3[nH]c(=O)c(C(=O)O)c1O | 0.78 (≈ 2.04 µM) | 0.78 (≈ 2.04 µM) | 1.6 (≈ 4.19 µM) | 1.6 (≈ 4.19 µM) | 1.6 (≈ 4.19 µM) | 0.78 (≈ 2.04 µM) | 12.5 | 4 - 16 | 2.9 | 3520 | 11 | 42 | 0.1 | 0.5 (≈ 1.31 µM) | 1 (≈ 2.62 µM) | 0.25 to 2 (≈ 0.655 to 5.24 µM) | 0.5 (≈ 1.31 µM) | 1 (≈ 2.62 µM) | 0.5 (≈ 1.31 µM) | 1 (≈ 2.62 µM) | MIC (Escherichia coli [15]): 0.25 to 2 µg/mL (≈ 0.655 to 5.24 µM); MIC50 (Escherichia coli [16]): 0.5 µg/mL (≈ 1.31 µM); MIC90 (Escherichia coli [16]): 1 µg/mL (≈ 2.62 µM); MIC (Escherichia coli [16]): 0.25 to 2 µg/mL (≈ 0.655 to 5.24 µM); MIC50 (Escherichia coli [17]): 0.5 µg/mL (≈ 1.31 µM); MIC90 (Escherichia coli [17]): 1 µg/mL (≈ 2.62 µM); MIC (Escherichia coli [17]): 0.25 to 2 µg/mL (≈ 0.655 to 5.24 µM); MIC50 (Acinetobacter baumannii [18]): 2 µg/mL (≈ 5.24 µM); MIC90 (Acinetobacter baumannii [18]): > 16 µg/mL; MIC50 (Acinetobacter baumannii [19]): 2 µg/mL (≈ 5.24 µM); MIC (Acinetobacter baumannii [19]; read-out: MIC): 0.12 to 16 µg/mL (≈ 0.315 to 41.9 µM); MIC50 (Acinetobacter baumannii [20]): 2 µg/mL (≈ 5.24 µM); MIC (Acinetobacter baumannii [20]; read-out: MIC): 0.12 to 16 µg/mL (≈ 0.315 to 41.9 µM); MIC50 (Acinetobacter baumannii [21]): 2 µg/mL (≈ 5.24 µM); MIC (Acinetobacter baumannii [21]; read-out: MIC): 0.12 to 16 µg/mL (≈ 0.315 to 41.9 µM); MIC50 (Acinetobacter baumannii [22]): 2 µg/mL (≈ 5.24 µM); MIC (Acinetobacter baumannii [22]; read-out: MIC): 0.12 to 16 µg/mL (≈ 0.315 to 41.9 µM); MIC50 (Acinetobacter baumannii [23]): 2 µg/mL (≈ 5.24 µM); MIC (Acinetobacter baumannii [23]; read-out: MIC): 0.12 to 16 µg/mL (≈ 0.315 to 41.9 µM) |
| Cn1c(CNC2(C)CCC2)cc2cc3c(cc21)OCCc1c-3[nH]c(=O)c(C(=O)O)c1O | 0.5 (≈ 1.18 µM) | 1 (≈ 2.36 µM) | 0.78 (≈ 1.84 µM) | 0.5 (≈ 1.18 µM) | 0.5 (≈ 1.18 µM) | 1 (≈ 2.36 µM) | 3.9 | 2 - 4 | 3.3 | 4420 | 13 | 50 | 0.15 | 0.5 (≈ 1.18 µM) | 1 (≈ 2.36 µM) | 0.12 to 1 (≈ 0.283 to 2.36 µM) | 0.5 (≈ 1.18 µM) | 1 (≈ 2.36 µM) | 0.5 (≈ 1.18 µM) | 1 (≈ 2.36 µM) | survival at 20 mg/kg (Escherichia coli [24]): 67%; MIC (Escherichia coli [15]): 0.12 to 1 µg/mL (≈ 0.283 to 2.36 µM); MIC50 (Escherichia coli [16]): 0.5 µg/mL (≈ 1.18 µM); MIC90 (Escherichia coli [16]): 1 µg/mL (≈ 2.36 µM); MIC (Escherichia coli [16]): 0.12 to 1 µg/mL (≈ 0.283 to 2.36 µM); MIC50 (Escherichia coli [17]): 0.5 µg/mL (≈ 1.18 µM); MIC90 (Escherichia coli [17]): 1 µg/mL (≈ 2.36 µM); MIC (Escherichia coli [17]): 0.12 to 1 µg/mL (≈ 0.283 to 2.36 µM); MIC50 (Acinetobacter baumannii [18]): 1 µg/mL (≈ 2.36 µM); MIC90 (Acinetobacter baumannii [18]): 8 µg/mL (≈ 18.9 µM); MIC50 (Acinetobacter baumannii [19]): 1 µg/mL (≈ 2.36 µM); MIC90 (Acinetobacter baumannii [19]): 8 µg/mL (≈ 18.9 µM); MIC50 (Acinetobacter baumannii [20]): 1 µg/mL (≈ 2.36 µM); MIC90 (Acinetobacter baumannii [20]): 8 µg/mL (≈ 18.9 µM); MIC50 (Acinetobacter baumannii [21]): 1 µg/mL (≈ 2.36 µM); MIC90 (Acinetobacter baumannii [21]): 8 µg/mL (≈ 18.9 µM); MIC50 (Acinetobacter baumannii [22]): 1 µg/mL (≈ 2.36 µM); MIC90 (Acinetobacter baumannii [22]): 8 µg/mL (≈ 18.9 µM); MIC50 (Acinetobacter baumannii [23]): 1 µg/mL (≈ 2.36 µM); MIC90 (Acinetobacter baumannii [23]): 8 µg/mL (≈ 18.9 µM) |
